The values that follow come from publication PMC5885750 (Bioorganic & medicinal chemistry letters, 2018).

Experiment [1] addresses T1, Heptosyltransferase I (HepI) (Escherichia coli, UniProt P24173). The experiment in a line: Kinetic characterization of inhibition mechanism. Type of experiment: biochemical. In outline:
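Rates at rising inhibitor levels fitted to a mixed (noncompetitive) equation with Ks, Ki and α. α marks preference for free enzyme (>1), ternary complex (<1) or neither (=1). It is judged from whether Km rises, falls or stays unchanged as inhibitor increases. ODLA acceptor was varied in the ODLA series.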

The target in experiment [2] is T1, Heptosyltransferase I (HepI). The experiment in a line: Inhibition of HepI catalysis with substrates ODLA and ADP-Heptose. Type of experiment: biochemical.

Structures are written as SMILES.

T1 sequence (P24173 whole entry): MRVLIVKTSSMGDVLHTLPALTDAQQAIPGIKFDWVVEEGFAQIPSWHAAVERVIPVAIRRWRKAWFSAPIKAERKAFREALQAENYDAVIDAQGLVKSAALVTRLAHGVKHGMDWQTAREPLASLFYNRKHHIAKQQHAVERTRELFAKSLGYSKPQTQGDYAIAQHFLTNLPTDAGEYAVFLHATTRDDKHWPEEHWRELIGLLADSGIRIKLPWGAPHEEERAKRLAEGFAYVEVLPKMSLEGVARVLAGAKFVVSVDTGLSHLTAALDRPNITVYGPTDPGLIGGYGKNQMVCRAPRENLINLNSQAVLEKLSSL

Turning to `CCCC/C=C/CO[C@@H]1O[C@H](CO)[C@@H](O)[C@H](O)[C@H]1O` [Compound 7, hexene-β-D-glucopyranoside], the “kcat ADP-Heptose” value came to 2.8 ± 0.3 s⁻¹ in experiment [1] ([Inhibitor] 10 μM), 1.6 ± 0.1 s⁻¹ in experiment [1] ([Inhibitor] 100 μM) and 0.76 ± 0.08 s⁻¹ in experiment [1] ([Inhibitor] 1000 μM). Further, the “kcat ODLA” value was 1.4 ± 0.03 s⁻¹ in experiment [1] ([Inhibitor] 10 μM), 1.3 ± 0.004 s⁻¹ in experiment [1] ([Inhibitor] 100 μM) and 0.9 ± 0.2 s⁻¹ in experiment [1] ([Inhibitor] 1000 μM). Further, in experiment [1] (acceptor substrate ODLA varied), the “type of inhibition against ODLA” value was “uncompetitive inhibition”. For the same compound, the “α (preference for free enzyme or ES complex)” value in experiment [1] (against ADP-Heptose, α<1 = prefers ES complex) is recorded as less than 1. The “type of inhibition against ADP-Heptose” value in experiment [1] (donor substrate ADP-Heptose varied) was “noncompetitive (mixed-competitive) inhibition”.
As for `CCCCCCCCO[C@@H]1O[C@H](CO)[C@@H](O)[C@H](O)[C@H]1O` [n-Octyl-β-D-glucopyranoside], in experiment [2], the “inhibition of HepI activity (in words)” value is reported as “small degree of inhibition”.
